Rows were chosen to be rich in hits. Some 0.79% of all compounds tested hit in one or more screens of this group.
hIAP block: human IAP inhibitors, primary screen, biochemical, luminescence, uHTS; purified IAP, CDP-Star luminescence, 30 min; inhibition, % at 10 µM; 330,000 tested, 0.12% active; AID 2544, 2010;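 active = inhibition reaching a set limit with compound at 10 µM in the primary screen, cut at about 35% in these data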
Target sequence (P09923 whole entry, looked up): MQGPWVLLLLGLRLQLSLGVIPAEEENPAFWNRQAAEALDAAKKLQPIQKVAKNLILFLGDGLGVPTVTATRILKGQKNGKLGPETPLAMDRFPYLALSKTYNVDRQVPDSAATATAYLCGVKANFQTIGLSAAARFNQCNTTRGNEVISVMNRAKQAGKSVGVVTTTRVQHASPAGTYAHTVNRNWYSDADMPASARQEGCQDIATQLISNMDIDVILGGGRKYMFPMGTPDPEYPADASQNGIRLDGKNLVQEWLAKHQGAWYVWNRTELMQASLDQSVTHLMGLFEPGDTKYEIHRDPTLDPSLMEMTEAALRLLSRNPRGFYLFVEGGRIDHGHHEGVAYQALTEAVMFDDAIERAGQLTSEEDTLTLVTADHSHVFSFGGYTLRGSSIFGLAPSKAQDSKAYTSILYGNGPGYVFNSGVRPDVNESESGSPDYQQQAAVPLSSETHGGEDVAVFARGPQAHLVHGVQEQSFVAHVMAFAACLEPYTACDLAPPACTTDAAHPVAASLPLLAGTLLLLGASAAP
hIAP act: human IAP activators, primary screen, biochemical, luminescence, uHTS | Intestinal-type alkaline phosphatase (Homo sapiens), P09923 | purified human IAP, CDP-Star luminescence, 30 min; active compounds read high; 1 = vehicle-only enzyme, 0 = enzyme-free background | activation factor at 10 µM | 330,000 tested, 0.16% active;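 active = activation factor of the enzyme at least 2-fold when tested at 20 µM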
bIAP inhibitor: bovine intestinal alkaline phosphatase inhibitors, primary screen, selectivity assay for TNAP inhibitor project, biochemical, bovine IAP, CDP-star luminescence | inhibition, % at 20 µM | alkaline phosphatase, intestinal [Bos taurus] | 190,000 tested, under 10 active | purified bovine IAP, 30 min;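 active = over 50% inhibition of intestinal alkaline phosphatase at 20 µM in the single-dose screen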
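System: purified bovine intestinal alkaline phosphatase (IAP) enzyme; Input: IAP diluted 1/65,000,000 in the well; Measured by: CDP-star luminescence signal; Compound dosing: 20 µM single dose; Incubation: 30 min reaction at room temperature.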
bIAP act: bovine intestinal alkaline phosphatase activators, primary screen, biochemical, bovine IAP, CDP-star luminescence. 200,000 tested, 0.17% active. alkaline phosphatase, intestinal [Bos taurus]. activation factor at 20 µM. purified bovine IAP, 30 min; active compounds read high; fold of DMSO-control signal, blank-subtracted;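 active = activation factor of 2 or more at 20 µM, a signal rise over negative controls twice the positive control's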
mIAP inh: inhibitors of mouse IAP, primary screen, biochemical, luminescence, uHTS; purified mouse IAP, CDP-Star luminescence, 30 min; inhibition, % at 10 µM; 330,000 tested, 0.2% active;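 active = inhibition of at least 40% at 10 µM in the primary screen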
mIAP act: activators of mouse IAP, primary screen, biochemical, luminescence, uHTS; intestinal alkaline phosphatase [Mus musculus]; muIAP, CDP-Star luminescence, 30 min; active compounds read high; 1 = vehicle-only enzyme signal, 0 = enzyme-free wells; activation factor at 10 µM; 330,000 tested, 0.24% active;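 active = activation factor of at least 2 at 20 µM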
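System: mouse IAP enzyme. Reagent: CDP-Star chemiluminescent phosphatase substrate. Benchmarks: DMSO wells, no-enzyme wells. Times: 30 min enzyme-substrate-compound incubation at room temperature. Detection: luminescence from enzymatic CDP-Star hydrolysis. Doses: test compounds delivered from DMSO solution.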
mIAP inh conf: inhibitors of mouse IAP, confirmation, biochemical, luminescence, single concentration; shares compounds with mIAP inh; 11,000 tested, 4.7% active; purified mouse IAP, CDP-Star luminescence, 30 min; inhibition, % at 10 µM;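 active = inhibition of at least 40% at 10 µM in either of the two replicates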
Each line names hits and unclear results; the compound was inactive in the other large screens (follow-up assays come after a bar, where shown).

COc1ccccc1C(CC(=O)Nc1ccc(Cl)cc1)c1ccc(OC(C)C)cc1 (configuration not stated)	mIAP act 3.7 (no result: bIAP inhibitor) | mIAP inh conf inactive
Cc1oc2ccc(O)cc2c1C(=O)c1ccc([N+](=O)[O-])cc1	none
COc1ccc(C(=O)NCC(=O)OCC(=O)N2CC(C)OC(C)C2)cc1OC (configuration not stated)	none (no result: bIAP inhibitor, bIAP act)
O=C1CSC(=S)N1N1C(=O)c2cccc([N+](=O)[O-])c2C1=O	mIAP inh 57 | mIAP inh conf 68
Cc1ccc2cc(C(c3nnnn3Cc3ccccc3)N3CCc4ccccc43)c(=O)[nH]c2c1 (configuration not stated)	none
COc1cccc(-c2csc(NC(=O)C3CC3)n2)c1	none
Cc1cc(NCCCn2ccnc2)n2nc(-c3ccc(F)cc3)cc2n1	none
Cc1ccc(S(=O)(=O)Nc2c(C)nc3nc[nH]n3c2=O)c(C)c1	none
COc1ccc(NC(=O)CSc2nnc(-c3ccco3)c(-c3ccco3)n2)cc1OC	none (no result: bIAP inhibitor, bIAP act)
COc1ccc(NC(=O)Nc2ccccc2)cc1S(=O)(=O)N1CCCCC1	mIAP act 4.5 | mIAP inh conf inactive
O=C(Nc1cc(Cl)cc(Cl)c1)Nc1cnccn1	mIAP act 2.5 (no result: bIAP inhibitor, bIAP act) | mIAP inh conf inactive
Cc1cc(O)c(Sc2ncn[nH]2)cc1NS(=O)(=O)c1ccc(Cl)cc1	mIAP inh 47 (no result: bIAP inhibitor, bIAP act) | mIAP inh conf 44
O=C(CSc1nnc(-c2ccco2)o1)c1ccccc1	mIAP inh 44 | mIAP inh conf 43
Cc1ccc(NC(=O)COc2coc(CN3CCN(c4ccccc4)CC3)cc2=O)cc1	none (no result: bIAP inhibitor, bIAP act)
Cc1cc(C)c(S(=O)(=O)Nc2ccc(O)cc2)cc1C	none
COc1cccc(C(=O)N2C(C(=O)O)CSC2c2ccccc2Cl)c1 (configuration not stated)	none
CCc1cc(C(=O)N2CCN(S(=O)(=O)c3ccc(Cl)cc3)CC2)sc1C	none (no result: bIAP inhibitor, bIAP act)
N#C/C(=C/c1ccc(-c2ccc(S(N)(=O)=O)cc2)o1)C(=O)Nc1ccccc1	none
Cc1cc(=O)[nH]c(N/N=C/c2ccc(O)c(O)c2)n1	mIAP inh 43 (no result: bIAP inhibitor, bIAP act) | mIAP inh conf 45
CCOC(=O)c1cc(CC)sc1/N=C/C1=C(O)CC(C)(C)CC1=O	none
CCc1ccc(NC(=O)Nc2ccc3c(c2)N(C)C(=O)CS3)cc1	mIAP act 2.9 | mIAP inh conf inactive
Cc1cc(NS(=O)(=O)c2ccc(Nc3nc(-c4ccc(C)c(C)c4)cs3)cc2)no1	none (no result: bIAP inhibitor)
O=C(Nc1cccc(-c2nc3ccccc3o2)c1)c1ccc(N2C(=O)C3C4C=CC(C4)C3C2=O)cc1 (configuration not stated)	none
CCc1nnc(NC(=O)CSc2sc3c(O)cc(=O)[nH]c3c2C#N)s1	mIAP inh 44 (no result: bIAP inhibitor, bIAP act) | mIAP inh conf 65
O=C1CNC(=S)N1CCc1ccc(O)c(O)c1	mIAP inh 77 (no result: bIAP inhibitor, bIAP act) | mIAP inh conf 81
Oc1ccc(-c2cn3c(n2)SCC3)cc1O	mIAP inh 60.9 | mIAP inh conf 91.8
CCc1ccc(NC(=S)NC2CC3CCCC(C2)N3Cc2ccccc2)cc1 (configuration not stated)	bIAP act 4.6, mIAP act 5 | mIAP inh conf inactive
O=C(COc1ccc(Cl)cc1)Nc1ncc([N+](=O)[O-])s1	none (no result: hIAP block, hIAP act, mIAP inh, mIAP act)
Cc1cc(C)cc(NC(=O)Nc2ccc3c(c2)N(C)C(=O)CS3)c1	mIAP act 4 | mIAP inh conf inactive
CC(NC(=S)Nc1ccc(S(=O)(=O)N2CCOCC2)cc1)C1CC2CCC1C2 (configuration not stated)	mIAP act 4.02 | mIAP inh conf inactive
Fc1ccc(CNC(=S)NCc2ccccc2)cc1	none (no result: bIAP inhibitor, bIAP act)
O=C(CSc1nc2ccccc2o1)N/N=C/c1ccc(O)c(O)c1	mIAP inh 67 (no result: bIAP inhibitor, bIAP act) | mIAP inh conf 74
O=C(COC(=O)COc1ccccc1)Nc1ncc([N+](=O)[O-])s1	mIAP inh 63 (no result: bIAP inhibitor, bIAP act) | mIAP inh conf 69
O=C(Cc1nnc(NC(=O)c2ccccc2)s1)N/N=C\c1ccc(O)c(O)c1	mIAP inh 72.6 (no result: bIAP inhibitor, bIAP act) | mIAP inh conf 78.9
COc1ccccc1NC(=S)NCCSc1ccc(Cl)cc1	none
COc1cccc(NC(=O)Nc2ccc3c(c2)CCC3)c1	mIAP act 4.4 (no result: bIAP inhibitor, bIAP act) | mIAP inh conf inactive
O=C(Nc1ccc(F)cc1F)Nc1ccc(F)cc1F	none
NS(=O)(=O)c1ccc(-c2ccc(/C=C3\NC(=S)NC3=O)o2)cc1	mIAP inh 90 (no result: bIAP inhibitor, bIAP act) | mIAP inh conf 77
Cc1cc(C)c(S(=O)(=O)Nc2ccc(O)c(Sc3ncn[nH]3)c2)cc1C	mIAP inh 79 (no result: bIAP inhibitor, bIAP act) | mIAP inh conf 86
Cc1ccc(N2CCN(C(=O)c3nn(C)c4c3CS(=O)(=O)c3ccccc3-4)CC2)c(C)c1	none (no result: bIAP inhibitor, bIAP act)
O=C(CSc1nnc(-c2ccco2)c(-c2ccco2)n1)c1ccccc1	mIAP inh 50 | mIAP inh conf 51
CCOc1ccc(NC(c2ccccc2)P(=O)(OC)OC)cc1 (configuration not stated)	none (no result: bIAP inhibitor, bIAP act)
Cc1cc(C)cc(NC(=O)Nc2ccccc2N2CCCCC2)c1	mIAP act 3.3 (no result: bIAP inhibitor, bIAP act) | mIAP inh conf inactive
